Laboratory results reported in ChEMBL document CHEMBL2029310 (Bioorg Med Chem Lett, 2012).
Activity calls are given as the source filed them. The calls are words filed in the database; no cut-off is given here.

Assays:
[1] = target: T1, Rap guanine nucleotide exchange factor 4 (Homo sapiens, UniProt Q8WZA2); experiment: Competitive inhibition of Epac2 using fluorescent nucleotide analog 8-NBD-cAMP by fluorescence analysis
Target sequence in this assay (Q8WZA2 whole entry): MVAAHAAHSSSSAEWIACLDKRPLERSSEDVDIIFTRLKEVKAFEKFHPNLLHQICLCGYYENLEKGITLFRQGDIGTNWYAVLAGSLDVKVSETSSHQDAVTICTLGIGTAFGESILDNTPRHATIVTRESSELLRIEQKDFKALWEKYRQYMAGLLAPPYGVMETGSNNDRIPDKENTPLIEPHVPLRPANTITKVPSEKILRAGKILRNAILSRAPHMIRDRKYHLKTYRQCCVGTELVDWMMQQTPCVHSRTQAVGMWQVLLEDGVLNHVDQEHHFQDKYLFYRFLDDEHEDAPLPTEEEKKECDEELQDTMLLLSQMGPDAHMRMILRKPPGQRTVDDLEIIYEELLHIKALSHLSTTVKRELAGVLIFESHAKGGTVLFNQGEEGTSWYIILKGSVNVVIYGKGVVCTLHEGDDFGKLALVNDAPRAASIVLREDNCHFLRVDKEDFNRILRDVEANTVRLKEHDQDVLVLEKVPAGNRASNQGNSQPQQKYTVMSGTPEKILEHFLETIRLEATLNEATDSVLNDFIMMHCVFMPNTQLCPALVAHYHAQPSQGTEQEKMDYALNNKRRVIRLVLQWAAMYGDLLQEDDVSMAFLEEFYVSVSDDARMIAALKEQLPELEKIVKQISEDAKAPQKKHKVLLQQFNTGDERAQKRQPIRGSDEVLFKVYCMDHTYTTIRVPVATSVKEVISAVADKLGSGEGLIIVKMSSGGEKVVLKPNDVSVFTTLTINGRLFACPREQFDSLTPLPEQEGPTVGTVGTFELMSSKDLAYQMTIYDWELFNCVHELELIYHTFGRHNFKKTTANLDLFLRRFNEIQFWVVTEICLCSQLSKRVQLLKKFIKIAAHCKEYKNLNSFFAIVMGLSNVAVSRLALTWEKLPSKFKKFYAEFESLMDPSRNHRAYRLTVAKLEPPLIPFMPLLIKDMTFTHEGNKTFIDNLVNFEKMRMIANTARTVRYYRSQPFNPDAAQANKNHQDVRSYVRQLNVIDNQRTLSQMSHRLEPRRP

[2] = Inhibition of PKA type1 activation at 25 uM
[3] = Inhibition of PKA type2 activation at 25 uM
[4] = target: T2, Rap guanine nucleotide exchange factor 3 (Homo sapiens) (UniProt O95398); experiment: Inhibition of Epac1 at 25 uM in presence of equal molar concentration of cAMP
T2 sequence (whole entry): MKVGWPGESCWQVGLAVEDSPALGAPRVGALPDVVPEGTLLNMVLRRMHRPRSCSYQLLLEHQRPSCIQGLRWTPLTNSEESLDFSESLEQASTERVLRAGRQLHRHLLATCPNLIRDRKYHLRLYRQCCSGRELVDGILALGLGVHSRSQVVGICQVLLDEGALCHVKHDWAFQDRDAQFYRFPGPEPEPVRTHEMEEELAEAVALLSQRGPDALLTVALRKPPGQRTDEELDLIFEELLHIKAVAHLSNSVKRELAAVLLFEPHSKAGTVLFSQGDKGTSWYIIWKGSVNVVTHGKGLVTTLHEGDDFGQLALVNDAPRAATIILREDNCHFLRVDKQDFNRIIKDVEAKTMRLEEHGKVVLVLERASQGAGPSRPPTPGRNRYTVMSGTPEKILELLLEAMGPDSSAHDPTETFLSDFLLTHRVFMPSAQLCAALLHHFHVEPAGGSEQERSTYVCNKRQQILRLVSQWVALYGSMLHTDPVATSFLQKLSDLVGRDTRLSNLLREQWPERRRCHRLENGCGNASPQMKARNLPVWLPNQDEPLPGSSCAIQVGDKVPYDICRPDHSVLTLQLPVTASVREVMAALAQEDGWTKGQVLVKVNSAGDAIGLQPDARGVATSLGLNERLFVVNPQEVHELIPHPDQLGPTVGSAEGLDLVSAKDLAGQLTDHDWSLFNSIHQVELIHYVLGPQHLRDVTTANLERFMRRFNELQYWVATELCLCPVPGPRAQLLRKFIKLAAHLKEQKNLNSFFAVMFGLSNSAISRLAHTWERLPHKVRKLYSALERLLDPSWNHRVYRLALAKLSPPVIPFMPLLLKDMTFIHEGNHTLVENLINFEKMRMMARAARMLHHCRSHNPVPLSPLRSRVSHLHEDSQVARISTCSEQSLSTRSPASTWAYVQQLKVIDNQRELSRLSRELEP

[5] = target: T1, Rap guanine nucleotide exchange factor 4; experiment: Inhibition of Epac2 at 25 uM in presence of equal molar concentration of cAMP
Target sequence in this assay (Q8WZA2 whole entry, looked up): as the sequence (Q8WZA2 whole entry) above

[6] = target: T1, Rap guanine nucleotide exchange factor 4; experiment: Inhibition of cAMP-mediated recombinant Epac2 GEF activity at 25 uM by fluorescence analysis in presence of cAMP
Target sequence in this assay (Q8WZA2 whole entry, looked up): as the sequence (Q8WZA2 whole entry) above

[7] = target: T2, Rap guanine nucleotide exchange factor 3 (Homo sapiens); experiment: Inhibition of recombinant Epac1-mediated Rap1-GDP exchange activity at 25 uM by fluorescence analysis in presence of cAMP
[8] = target: T2, Rap guanine nucleotide exchange factor 3 (Homo sapiens); experiment: Inhibition of recombinant Epac1-mediated Akt phosphorylation at T308 expressed in 007-AM-stimulated HEK293 cells at 10 uM administered 5 mins prior to 007-AM by Western blot analysis; format: cell-based
Procedure, shortened: (§1)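 HEK293/Epac1 or HEK293/Epac2 cells were pretreated, or not, with 10 μM antagonist for 5 min. They were then stimulated with 10 μM 007-AM, the membrane-permeable Epac-selective agonist. Cell lysates were immunoblotted with PKB antibodies specific for phospho-Ser473 and phospho-Thr308.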

[9] = target: T2, Rap guanine nucleotide exchange factor 3 (Homo sapiens); experiment: Inhibition of recombinant Epac1-mediated Akt phosphorylation at S473 expressed in 007-AM-stimulated HEK293 cells at 10 uM administered 5 mins prior to 007-AM by Western blot analysis; format: cell-based; procedure, shortened: as §1
[10] = target: T1, Rap guanine nucleotide exchange factor 4; experiment: Inhibition of recombinant Epac2-mediated Akt phosphorylation at T308 expressed in 007-AM-stimulated HEK293 cells at 10 uM administered 5 mins prior to 007-AM by Western blot analysis; format: cell-based; procedure, shortened: as §1
Target sequence in this assay (Q8WZA2 whole entry, looked up): as the sequence (Q8WZA2 whole entry) above

[11] = target: T1, Rap guanine nucleotide exchange factor 4; experiment: Inhibition of recombinant Epac2-mediated Akt phosphorylation at S473 expressed in 007-AM-stimulated HEK293 cells at 10 uM administered 5 mins prior to 007-AM by Western blot analysis; format: cell-based; procedure, shortened: as §1
Target sequence in this assay (Q8WZA2 whole entry, looked up): as the sequence (Q8WZA2 whole entry) above

**Q.** Which IC50 [1] does the source give for N#Cc1c(C2CCCCC2)nc(SCC(=O)Nc2ccccc2)[nH]c1=O here?
**A.** Its IC50 is over 300 µM.

**Q.** With Cc1cc(C)c(NC(=O)CSc2nc(C3CCCCC3)c(C#N)c(=O)[nH]2)c(C)c1 as the compound, how does the IC50 [1] read?
**A.** The IC50 was over 300 µM.

**Q.** With Cc1ccc(NC(=O)CSc2nc(C3CCCCC3)c(C#N)c(=O)[nH]2)cc1 as the compound, how does the IC50 [1] read?
**A.** Its IC50 is over 300 µM.

**Q.** Which inhibition [2] does the source give for O=S(=O)(NCCNC/C=C/c1ccc(Br)cc1)c1cccc2cnccc12 here?
**A.** The inhibition was “Active”.

**Q.** What about the inhibition [3] of the same compound?
**A.** The inhibition was “Active”.

**Q.** For Cc1cc(C)c(CSc2nc(C3CCCCC3)c(C#N)c(=O)[nH]2)c(C)c1, which IC50 [1] is on record?
**A.** The IC50 was 11.6 µM.

**Q.** Which inhibition [4] does the source give for Cc1ccc(C)c(CSc2nc(C3CCCCC3)c(C#N)c(=O)[nH]2)c1 here?
**A.** The inhibition was “Active”.

**Q.** And the inhibition [5]?
**A.** Its inhibition is “Active”.

**Q.** What about the IC50 [1] of the same compound?
**A.** The IC50 was 8.4 µM.

**Q.** What about the inhibition [2] of the same compound?
**A.** The inhibition was “inactive”.

**Q.** And the inhibition [3]?
**A.** The inhibition was “inactive”.

**Q.** Which IC50 [1] does the source give for N#Cc1c(C2CCCCC2)nc(Nc2ccccc2)[nH]c1=O here?
**A.** The IC50 was over 300 µM.

**Q.** Which IC50 [1] does the source give for N#Cc1c(C2CCCCC2)nc(SCc2ccccc2)[nH]c1=O here?
**A.** The IC50 was 30.5 µM.

**Q.** For Cc1ccc(C)c(CSc2nc(C3CCCC3)c(C#N)c(=O)[nH]2)c1, which IC50 [1] is on record?
**A.** The IC50 was 5.9 µM.

**Q.** And the inhibition [6]?
**A.** The inhibition was “Active”.

**Q.** And the inhibition [7]?
**A.** Its inhibition is “Active”.

**Q.** What about the inhibition [2] of the same compound?
**A.** Its inhibition is “inactive”.

**Q.** And the inhibition [3]?
**A.** Its inhibition is “inactive”.

**Q.** What about the inhibition [8] of the same compound?
**A.** Its inhibition is “Active”.

**Q.** What about the inhibition [9] of the same compound?
**A.** Its inhibition is “Active”.

**Q.** And the inhibition [10]?
**A.** Its inhibition is “Active”.

**Q.** What about the inhibition [11] of the same compound?
**A.** The inhibition was “Active”.

**Q.** Which IC50 [1] does the source give for Cc1ccc(CSc2nc(C3CCCCC3)c(C#N)c(=O)[nH]2)cc1 here?
**A.** The IC50 was 38.7 µM.

**Q.** With Cc1ccc(C)c(CSc2nc(C(C)C)c(C#N)c(=O)[nH]2)c1 as the compound, how does the IC50 [1] read?
**A.** The IC50 was 12.7 µM.

**Q.** With N#Cc1c(C2CCCCC2)nc(SCC(=O)O)[nH]c1=O as the compound, how does the IC50 [1] read?
**A.** Its IC50 is over 300 µM.

**Q.** With N#Cc1c(C2CCCCC2)nc(S)[nH]c1=O as the compound, how does the IC50 [1] read?
**A.** Its IC50 is over 300 µM.

**Q.** Which IC50 [1] does the source give for Cc1ccc(C)c(CSc2nc(C3CC3)c(C#N)c(=O)[nH]2)c1 here?
**A.** Its IC50 is 4 µM.

**Q.** And the inhibition [6]?
**A.** The inhibition was “Active”.

**Q.** And the inhibition [2]?
**A.** Its inhibition is “inactive”.

**Q.** What about the inhibition [3] of the same compound?
**A.** The inhibition was “inactive”.

**Q.** What about the inhibition [8] of the same compound?
**A.** The inhibition was “Active”.

**Q.** And the inhibition [9]?
**A.** The inhibition was “Active”.

**Q.** What about the inhibition [10] of the same compound?
**A.** Its inhibition is “Active”.

**Q.** And the inhibition [11]?
**A.** Its inhibition is “Active”.

**Q.** With Cc1ccc(CSc2nc(C3CCCCC3)c(C#N)c(=O)[nH]2)c(C)c1 as the compound, how does the IC50 [1] read?
**A.** The IC50 was 15.7 µM.

**Q.** With Cc1ccc(C)c(CSc2nc(C3CCN(C)CC3)c(C#N)c(=O)[nH]2)c1 as the compound, how does the IC50 [1] read?
**A.** Its IC50 is 127 µM.

**Q.** Which IC50 [1] does the source give for Cc1ccc(C)c(CSc2nc(C3CCNCC3)c(C#N)c(=O)[nH]2)c1 here?
**A.** Its IC50 is over 300 µM.

**Q.** For Cc1cc(C)cc(CSc2nc(C3CCCCC3)c(C#N)c(=O)[nH]2)c1, which IC50 [1] is on record?
**A.** The IC50 was 7 µM.

**Q.** With N#Cc1c(C2CCCCC2)nc(Nc2ccc(Cl)cc2)[nH]c1=O as the compound, how does the IC50 [1] read?
**A.** The IC50 was over 300 µM.
